Experimental data: ChEMBL document CHEMBL1157945, “Bioactive secolignans from Peperomia dindygulensis” (J Nat Prod, 2006)

Assays:
HepG2 = test: Cytotoxicity against human HepG2 cells; assay type: functional, cell-based
How it was run: (§1)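 Growth inhibition in WI-38 fibroblasts (Eagle's MEM), VA-13 (RITC 80-7) and HepG2 (D-MEM) lines, each medium with 10% FBS and 80 µg/mL kanamycin.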

[1] = Cytotoxicity against human WI38 cells; assay type: cell-based; settings: WI-38; how it was run: as §1
[2] = Reversal of multidrug resistance in human AD10 cells assessed as increase in calcein accumulation at 2.5 ug/ml relative to control; assay type: functional
How it was run: (§2)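 Multidrug-resistant ovarian A2780 subline AD10, kept in RPMI-1640 with 10% FBS and 80 µg/mL kanamycin. Intracellular accumulation of the fluorescent efflux probe calcein AM measured with test compounds at 0.25, 2.5 and 25 µg/mL; verapamil as reference. Values given relative to untreated control or to verapamil; means of triplicates.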

[3] = Reversal of multidrug resistance in human AD10 cells assessed as increase in calcein accumulation at 0.25 ug/ml relative to verapamil; assay type: functional; how it was run: as §2
[4] = Reversal of multidrug resistance in human AD10 cells assessed as increase in calcein accumulation at 0.25 ug/ml relative to control; assay type: functional; how it was run: as §2
WI-38 VA13 = test: Cytotoxicity against human VA13 cells; assay type: functional, cell-based; how it was run: as §1
A549 [5] = test: Cytotoxicity against human A549 cells after 24 hrs by MTT assay; assay type: functional, cell-based; settings: A549, 24 h
How it was run: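 A549 cells in RPMI 1640 with 10% FBS were exposed to serial dilutions of compound for 24 h. Viability read by MTT absorbance: % = (experimental − background)/(control − background) ×100. IC50 taken from viability data.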

A549 [6] = test: Antiinflammatory activity in human A549 cells assessed as inhibition of TNF-alpha-induced ICAM1 induction incubated for 1 hr prior to TNFalpha challenge measured after 6 hrs; assay type: functional, cell-based
How it was run: (§3)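 A549 cells grown in RPMI 1640 with 10% FBS and penicillin-streptomycin. Pretreated with serially varied compound concentrations for 1 h, then stimulated with IL-1α or TNF-α for 6 h. Cell-surface ICAM-1 detected with mouse anti-human ICAM-1 antibody plus peroxidase-conjugated goat anti-mouse IgG, read as absorbance. Expression as % of control = (sample+cytokine − no cytokine)/(cytokine − no cytokine) ×100; IC50 derived from this.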

[7] = Reversal of multidrug resistance in human AD10 cells assessed as increase in calcein accumulation at 25 ug/ml relative to control; assay type: functional; how it was run: as §2
[8] = Reversal of multidrug resistance in human AD10 cells assessed as increase in calcein accumulation at 25 ug/ml relative to verapamil; assay type: functional; how it was run: as §2
A549 [9] = test: Antiinflammatory activity in human A549 cells assessed as inhibition of IL1alpha -induced ICAM1 induction incubated for 1 hr prior to IL1alpha challenge measured after 6 hrs; assay type: functional, cell-based; how it was run: as §3
[10] = Reversal of multidrug resistance in human AD10 cells assessed as increase in calcein accumulation at 2.5 ug/ml relative to verapamil; assay type: functional; how it was run: as §2

IC50 (A549 [6]) [µM]	IC50 (A549 [9]) [µM]	Compound	IC50 (HepG2) [µM]	IC50 [1] [µM]	Activity [2] [%]	Activity [3] [%]	Activity [4] [%]	IC50 (WI-38 VA13) [µM]	IC50 (A549 [5]) [µM]	Activity [7] [%]	Activity [8] [%]	Activity [10] [%]
3.16	4.23	C=C1C(=O)OC[C@H]1C(c1cc(OC)c(O)c(OC)c1)c1cc(OC)c2c(c1)OCO2 (some centres not stated)	22.3	20.9	98	98	104	13.5	84.7	125	83	85
		COc1cc(C(c2cc(OC)c3c(c2)OCO3)[C@@H]2CO[C@@H](O)[C@@H]2C)cc2c1OCO2	140	142	104	93	99	138		107	71	90
		COc1cc(C(c2cc(OC)c3c(c2)OCO3)[C@@H]2COC(=O)[C@H]2C)cc(OC)c1O (some centres not stated)	159	174	104	93	99	112		107	71	90
		COc1cc(C(c2cc(OC)c3c(c2)OCO3)[C@@H]2COC(=O)[C@@H]2CO)cc(OC)c1OC (some centres not stated)	> 224	> 224	109	98	105	> 224		125	83	94
59.9	119	COc1cc(C(c2cc(OC)c(OC)c(OC)c2)[C@@H]2COC(=O)[C@H]2C)cc(O)c1OC (some centres not stated)	> 231	> 231	104	95	101	> 231	> 316	105	70	90
29	44.3	COc1cc(C(c2cc(OC)c(OC)c(OC)c2)[C@@H]2COC(=O)[C@H]2C)cc(OC)c1O (some centres not stated)	163	184	95	90	96	151	> 316	103	68	82
		COc1cc(C(c2cc(OC)c3c(c2)OCO3)[C@@H]2COC(=O)[C@@H]2CO)cc2c1OCO2	97.8	12.8	95	92	98	113	> 316	105	70	82
		COc1ccc(CCN(C)CCCC(C#N)(c2ccc(OC)c(OC)c2)C(C)C)cc1OC (configuration not stated)			116		106			150		
		COc1cc(C(c2cc(OC)c3c(c2)OCO3)[C@@H]2COC(=O)[C@@H]2COC(C)=O)cc(OC)c1O (single isomer, unassigned; (-))	75.9	14.8	104	101	108	15.2		104	69	89
		COc1cccc2c1C(=O)c1c(O)c3c(c(O)c1C2=O)C[C@@](O)(C(=O)CO)C[C@@H]3O[C@H]1C[C@H](N)[C@H](O)[C@H](C)O1 (stereo in doubt) [DOXORUBICIN]	2.21	1.21				0.699				
		CC(=O)O[C@H]1C(=O)[C@@]2(C)[C@H]([C@H](OC(=O)c3ccccc3)[C@]3(O)C[C@H](OC(=O)[C@H](O)[C@@H](NC(=O)c4ccccc4)c4ccccc4)C(C)=C1C3(C)C)[C@]1(OC(C)=O)CO[C@@H]1C[C@@H]2O [PACLITAXEL]		0.0468				0.0059				
		COc1cc(C(c2cc(OC)c3c(c2)OCO3)[C@@H]2COC(=O)[C@H]2C)cc2c1OCO2 [PEPEROMIN A]	> 239	> 239	91	90	85	> 239	> 316	120	83	82
		COc1cc([C@@H](c2cc(OC)c3c(c2)OCO3)[C@@H]2COC(=O)[C@H]2C)cc(OC)c1OC [PEPEROMIN B]	119	9.06	104	132	111	13.9	> 316	121	81	107
125	246	COc1cc(C(c2cc(OC)c(OC)c(OC)c2)[C@@H]2COC(=O)[C@H]2C)cc(OC)c1OC [PEPEROMIN C]	189	175	115	130	109	120	> 316	138	92	118
		C=C1C(=O)OC[C@H]1C(c1cc(OC)c2c(c1)OCO2)c1cc(OC)c2c(c1)OCO2 [PEPEROMIN E]	12.1	1.21	102	96	102	1.93	78.9	132	88	88
